# Source: ChEMBL document CHEMBL5705890, “Antitumor activity of an allosteric inhibitor of centromere-associated protein-E” (Proc Natl Acad Sci U S A, 2010)
# Legend:
# Assay type in all cases: functional
# A-375 = assay: Anticancer activity against human A-375 cells assessed as cell growth inhibition measured after 72 hrs by DAPI staining based analysis
# Procedure, shortened: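 Cells were seeded and, after 24 h, DNA content was read as T0. Cells were then exposed to varying drug concentrations for a further 72 h (T72). Fixed cells were DAPI-stained and DNA content measured by automated imaging. T72 values were normalized to T0. GI50 is the concentration giving 50% growth inhibition between T0 and Ymax, obtained by curve fitting.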
# BeWo = assay: Anticancer activity against human BeWo cells assessed as cell growth inhibition measured after 72 hrs by DAPI staining based analysis
# Procedure, shortened: (§1)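 Cells were seeded, and DNA content at 24 h after seeding (T0) was read by imaging of fixed, DAPI-stained cells. Cells were then exposed to a range of drug concentrations for a further 72 h (T72) and DNA content was read again. T72 values were normalized to T0, and GI50 was taken from curve fits as the concentration giving 50% growth inhibition relative to T0 and Ymax.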
# BPH-1 = assay: Anticancer activity against human BPH-1 cells assessed as cell growth inhibition measured after 72 hrs by DAPI staining based analysis; procedure, shortened: as §1
# BT-20 = assay: Anticancer activity against human BT-20 cells assessed as cell growth inhibition measured after 72 hrs by DAPI staining based analysis; procedure, shortened: as §1
# CHL-1 = assay: Anticancer activity against human CHL-1 cells assessed as cell growth inhibition measured after 72 hrs by DAPI staining based analysis; procedure, shortened: as §1
# DU-145 [1] = assay: Anticancer activity against human DU-145 cells assessed as cell growth inhibition measured after 72 hrs by DAPI staining based analysis
# Procedure, shortened: (§2)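 Cells seeded, DAPI-stained DNA content of fixed cells read by imaging 24 h after seeding (T0), and again after a further 72 h exposure to a range of drug concentrations (T72). T72 values were normalized to T0. Curve fits gave the concentration producing 50% growth inhibition relative to T0 and Ymax (GI50).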
# G-401 = assay: Anticancer activity against human G-401 cells assessed as cell growth inhibition measured after 72 hrs by DAPI staining based analysis; procedure, shortened: as §2
# HCC1143 = assay: Anticancer activity against human HCC1143 cells assessed as cell growth inhibition measured after 72 hrs by DAPI staining based analysis; procedure, shortened: as §2
# [2] = system: KATO III stomach cancer cell line; assay: Anticancer activity against human KATO III stomach cancer cell line cells assessed as cell growth inhibition measured after 72 hrs by DAPI staining based analysis
# MC-IXC = assay: Anticancer activity against human MC-IXC cells assessed as cell growth inhibition measured after 72 hrs by DAPI staining based analysis
# MDA-MB-468 = assay: Anticancer activity against human MDA-MB-468 cells assessed as cell growth inhibition measured after 72 hrs by DAPI staining based analysis
# NCI-H2052 = assay: Anticancer activity against human NCI-H2052 cells assessed as cell growth inhibition measured after 72 hrs by DAPI staining based analysis
# NCI-H292 = assay: Anticancer activity against human NCI-H292 cells assessed as cell growth inhibition measured after 72 hrs by DAPI staining based analysis
# NCI-H358 = assay: Anticancer activity against human NCI-H358 cells assessed as cell growth inhibition measured after 72 hrs by DAPI staining based analysis
# RKO = assay: Anticancer activity against human RKO cells assessed as cell growth inhibition measured after 72 hrs by DAPI staining based analysis
# SN12C = assay: Anticancer activity against human SN12C cells assessed as cell growth inhibition measured after 72 hrs by DAPI staining based analysis
# SNB-75 = assay: Anticancer activity against human SNB-75 cells assessed as cell growth inhibition measured after 72 hrs by DAPI staining based analysis
# SNU-16 = assay: Anticancer activity against human SNU-16 cells assessed as cell growth inhibition measured after 72 hrs by DAPI staining based analysis
# SNU-423 = assay: Anticancer activity against human SNU-423 cells assessed as cell growth inhibition measured after 72 hrs by DAPI staining based analysis
# [3] = Anticancer activity against human SW579 cells assessed as cell growth inhibition measured after 72 hrs by DAPI staining based analysis
# 786-0 = assay: Anticancer activity against human 786-0 cells assessed as cell doubling measured for 72 hrs by DAPI staining based analysis
# A549 = assay: Anticancer activity against human A549 cells assessed as cell doubling measured for 72 hrs by DAPI staining based analysis
# AN3-CA = assay: Anticancer activity against human AN3-CA cells assessed as cell doubling measured for 72 hrs by DAPI staining based analysis
# [4] = Anticancer activity against human BC1 cells assessed as cell doubling measured for 72 hrs by DAPI staining based analysis
# BHT-101 = assay: Anticancer activity against human BHT-101 cells assessed as cell doubling measured for 72 hrs by DAPI staining based analysis
# D283 Med = assay: Anticancer activity against human D283 Med cells assessed as cell doubling measured for 72 hrs by DAPI staining based analysis
# DU-145 [5] = assay: Anticancer activity against human DU-145 cells assessed as cell doubling measured for 72 hrs by DAPI staining based analysis
# FaDu = assay: Anticancer activity against human FaDu cells assessed as cell doubling measured for 72 hrs by DAPI staining based analysis
# H4 = assay: Anticancer activity against human H4 cells assessed as cell doubling measured for 72 hrs by DAPI staining based analysis
# MCF-10A = assay: Anticancer activity against human MCF-10A cells assessed as cell doubling measured for 72 hrs by DAPI staining based analysis
# NCI-H1299 = assay: Anticancer activity against human NCI-H1299 cells assessed as cell doubling measured for 72 hrs by DAPI staining based analysis
# NCI-H596 = assay: Anticancer activity against human NCI-H596 cells assessed as cell doubling measured for 72 hrs by DAPI staining based analysis
# NCI-H661 = assay: Anticancer activity against human NCI-H661 cells assessed as cell doubling measured for 72 hrs by DAPI staining based analysis
# RXF 393 = assay: Anticancer activity against human RXF 393 cells assessed as cell doubling measured for 72 hrs by DAPI staining based analysis
# SW1088 = assay: Anticancer activity against human SW1088 cells assessed as cell doubling measured for 72 hrs by DAPI staining based analysis
# U2OS = assay: Anticancer activity against human U2OS cells assessed as cell doubling measured for 72 hrs by DAPI staining based analysis
# UACC-62 = assay: Anticancer activity against human UACC-62 cells assessed as cell doubling measured for 72 hrs by DAPI staining based analysis
# WiDr = assay: Anticancer activity against human WiDr cells assessed as cell doubling measured for 72 hrs by DAPI staining based analysis
# COLO 205 = assay: Antitumor activity against human COLO 205 cells in xenograft model assessed as difference between median time to endpoint time of treated versus control group at 62.5 mg/kg
# NCI-H460 = assay: Antitumor activity against human NCI-H460 cells in xenograft model assessed as tumor growth delay at 125 mg/kg relative to control
smiles,measurement,setting,value
CC(C)Oc1ccc(C(=O)N[C@H](CNC(=O)CN(C)C)Cc2ccc(-c3cn4cccc([C@H](C)O)c4n3)cc2)cc1Cl [GSK-923295A],GI50,A-375,26 nM
same,GI50,BeWo,26 nM
same,GI50,BPH-1,52 nM
same,GI50,BT-20,32 nM
same,GI50,CHL-1,24 nM
same,GI50,DU-145 [1],23 nM
same,GI50,G-401,26 nM
same,GI50,HCC1143,27 nM
same,GI50,[2],79 nM
same,GI50,MC-IXC,27 nM
same,GI50,MDA-MB-468,25 nM
same,GI50,NCI-H2052,44 nM
same,GI50,NCI-H292,31 nM
same,GI50,NCI-H358,18 nM
same,GI50,RKO,53 nM
same,GI50,SN12C,29 nM
same,GI50,SNB-75,26 nM
same,GI50,SNU-16,18 nM
same,GI50,SNU-423,34 nM
same,GI50,[3],26 nM
same,Activity,786-0,2.59
same,Activity,A549,3.53
same,Activity,AN3-CA,1.74
same,Activity,[4],3.65
same,Activity,BHT-101,2.09
same,Activity,D283 Med,1.27
same,Activity,DU-145 [5],2.25
same,Activity,FaDu,2.61
same,Activity,H4,2.64
same,Activity,MCF-10A,3.87
same,Activity,NCI-H1299,2.78
same,Activity,NCI-H596,1.31
same,Activity,NCI-H661,1.56
same,Activity,RXF 393,1.2
same,Activity,SW1088,2.55
same,Activity,U2OS,3.08
same,Activity,UACC-62,2.12
same,Activity,WiDr,3.05
same,Time,COLO 205,24.9 days
same,Activity,NCI-H460,210%
